T cruzi growth-1 – blocks T. cruzi growth in NIH3T3 culture | AID 624255 | 5.9% of 77,000 active | inhibition, % at 8.34 µM | T. cruzi beta-gal in NIH3T3, GalScreen luminescence, 90 h;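 active = mean inhibition above about 93%, with at least 55% of replicates each passing it, limit read from the data, passing the limit was not always enough; inconclusive = only one of those two conditions holds; inactive = neither condition holds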
Pf Dd2 inh – inhibitors of Plasmodium falciparum Dd2 growth | P. falciparum Dd2 growth, SYBR Green, 72 h; stronger effect = lower value | activity change, % at 10 µM | 2.3% of 94,000 active; in the data active = activity change below about -80%; inconclusive = no clear call, values can overlap the other calls
GASC1 inh – inhibitors of human demethylase GASC-1 KDM4C | AID 720574 | GST-KDM4C 2-372, H3K9me3 peptide, LANCE TR-FRET | inhibition, % at 12.5 µM | Q9H3R0 | 0.15% of 96,000 active;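 active = mean replicate inhibition above about 25%, with at least 55% of replicates also reaching it, limit read from the data, passing the limit was not always enough; inconclusive = only one of those two conditions met; inactive = neither condition met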
Target sequence (Q9H3R0 2-372 limits assumed): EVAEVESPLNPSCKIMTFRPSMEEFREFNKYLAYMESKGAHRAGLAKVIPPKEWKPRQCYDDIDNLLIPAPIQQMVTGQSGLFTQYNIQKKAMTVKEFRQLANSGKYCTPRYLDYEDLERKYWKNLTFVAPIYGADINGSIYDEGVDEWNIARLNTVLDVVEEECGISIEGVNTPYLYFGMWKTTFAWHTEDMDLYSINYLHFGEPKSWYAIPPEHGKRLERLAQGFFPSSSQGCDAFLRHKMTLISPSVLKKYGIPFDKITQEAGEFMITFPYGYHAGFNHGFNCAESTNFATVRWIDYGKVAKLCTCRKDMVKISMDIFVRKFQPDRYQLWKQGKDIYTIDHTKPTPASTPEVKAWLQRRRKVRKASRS
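Test system: N-terminal GST-fused human GASC-1 (KDM4C) fragment, residues 2-372; quantity: GASC-1 enzyme at 10 nM final in reaction; dosing: single dose; schedule: 30 min demethylation and 1 h detection at room temperature; signal: LANCE TR-FRET, excitation 340 nm, emissions 618 and 671 nm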
IDH1 R132H inh – blocks human IDH1 R132H reductase activity. O75874. 0.18% of 70,000 active. AID 624101. diaphorase/resazurin fluorescence, 60 min. inhibition, % at 10 µM; in the data active = inhibition above about 34%; inconclusive = no clear call, values can overlap the other calls; inactive = below about 11%
Target sequence (O75874 whole entry R132H): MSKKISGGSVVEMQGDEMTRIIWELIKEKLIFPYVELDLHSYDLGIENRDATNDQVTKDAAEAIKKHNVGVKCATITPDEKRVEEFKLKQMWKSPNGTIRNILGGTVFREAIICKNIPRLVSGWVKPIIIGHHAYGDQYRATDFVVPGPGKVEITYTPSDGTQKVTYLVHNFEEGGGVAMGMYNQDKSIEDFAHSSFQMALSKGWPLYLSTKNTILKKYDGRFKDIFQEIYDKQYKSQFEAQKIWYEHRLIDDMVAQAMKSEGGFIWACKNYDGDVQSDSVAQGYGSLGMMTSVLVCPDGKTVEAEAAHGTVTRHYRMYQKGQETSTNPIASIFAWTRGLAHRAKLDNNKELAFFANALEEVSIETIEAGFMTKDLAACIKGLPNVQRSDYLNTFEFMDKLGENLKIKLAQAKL
T cruzi growth-2 – Trypanosoma cruzi proliferation inhibition; inhibition, % at 8.35 µM; shares compounds with T cruzi growth-1; 72% of 5,600 active; AID 651739; T. cruzi beta-gal in NIH3T3, GalScreen luminescence, 90 h;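 active = mean replicate inhibition above about 95% and at least 55% of replicates individually reaching it, limit read from the data; inconclusive = only one of the two criteria is met; inactive = neither criterion is met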
T cruzi growth-3 – inhibitors of T. cruzi proliferation; shares compounds with T cruzi growth-1; T. cruzi beta-gal in NIH3T3, GalScreen luminescence, 90 h; inhibition, % at 2.09 µM; 21% of 5,600 active; AID 651740;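 active = mean inhibition above about 95%, with at least 55% of replicates also reaching it, limit read from the data; inconclusive = meets just one of the two conditions; inactive = meets neither condition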
NIH3T3 tox – cytotoxicity in mouse NIH/3T3 fibroblasts | shares compounds with T cruzi growth-1 | NIH/3T3 viability, CellTiter-Glo ATP luminescence, 90 h | cytotoxicity (signal decrease), % at 8.35 µM | 14% of 5,600 active;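 active = mean signal decrease across replicates above about 35% based on untreated-well scatter, with enough replicates individually passing, limit read from the data; inconclusive = no rule stated though some were filed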
NIH3T3 tox 2 – NIH/3T3 (mouse) viability loss | inhibition, % at 24.9 µM | shares compounds with T cruzi growth-1 | NIH/3T3 viability, CellTiter-Glo ATP luminescence, 90 h | 56% of 5,600 active;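 active = mean loss of cell viability signal at or above a set limit, and enough replicates individually reaching it; inconclusive = meets only the mean limit or only the replicate share; inactive = meets neither condition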
A number is an active result; 0 = inactive; ? = inconclusive; - = no result shown. Sampled rows, rich in hits. Any-hit rate of the full collection: about 5.8%.

SMILES | T cruzi growth-1 | Pf Dd2 inh | GASC1 inh | IDH1 R132H inh | T cruzi growth-2 | T cruzi growth-3 | NIH3T3 tox | NIH3T3 tox 2
C[C@H]1CN([C@@H](C)CO)C(=O)c2cc(C#Cc3ccccc3F)cnc2O[C@@H]1CN(C)C(=O)C1CCC1 | 97.2 | 0 | 0 | 0 | 103.7 | 0 | 0 | 45.3
C[C@H](CO)N1C[C@H](C)[C@@H](CN(C)S(=O)(=O)c2ccccc2F)Oc2cc(-c3ccccc3)ccc2S1(=O)=O | 0 | 0 | 0 | 0 | - | - | - | -
C[C@@H]1CCCCO[C@@H](CN(C)S(=O)(=O)c2ccccc2)[C@@H](C)CN([C@H](C)CO)C(=O)c2cc(NC(=O)Nc3ccc(F)cc3)ccc2O1 | 0 | 0 | 0 | - | - | - | - | -
C[C@H]1CCCCO[C@H](CN(C)C(=O)Nc2cccc3ccccc23)[C@@H](C)CN([C@@H](C)CO)C(=O)c2cc(NC(=O)c3ccccc3)ccc2O1 | 0 | 0 | 0 | - | - | - | - | -
CC(C)CC#Cc1ccc2c(c1)O[C@H](CN(C)S(=O)(=O)c1ccc(F)cc1)[C@H](C)CN([C@H](C)CO)S2(=O)=O | - | 0 | 0 | 0 | - | - | - | -
COc1cc(Cl)c(C)cc1NC(=O)CSc1nc2ccccc2s1 | - | - | - | 0 | - | - | - | -
C[C@H]1CN([C@@H](C)CO)C(=O)c2cccc(NC(=O)NC3CCCCC3)c2O[C@H]1CN(C)C(=O)NC1CCCCC1 | 0 | 0 | 0 | 0 | - | - | - | -
CC(C)CC#Cc1ccc2c(c1)O[C@H](CN(C)Cc1cncnc1)[C@H](C)CN([C@H](C)CO)S2(=O)=O | 0 | 0 | 0 | 0 | - | - | - | -
CCCC#Cc1ccc2c(c1)O[C@@H](CN(C)Cc1ccncc1)[C@H](C)CN([C@H](C)CO)S2(=O)=O | 116.6 | 0 | 0 | 0 | 98.4 | 101.7 | 72.2 | 104.9
COc1ccccc1-c1ccc([C@H]2[C@@H](CO)N3CCCCN(C(=O)CN4CCOCC4)C[C@@H]23)cc1 | ? | 0 | 0 | - | 0 | 0 | 0 | 64.8
C[C@@H]1CCCCO[C@@H](CN(C)C(=O)Nc2ccc(C(F)(F)F)cc2)[C@@H](C)CN([C@H](C)CO)C(=O)c2cc(NC(=O)Nc3cccc4ccccc34)ccc2O1 | - | 0 | 0 | 0 | - | - | - | -
C[C@H]1CN([C@@H](C)CO)S(=O)(=O)c2ccc(-c3ccccc3)cc2O[C@H]1CN(C)CC1CC1 | 111.5 | 0 | 0 | 0 | 0 | 0 | 0 | 79.0
COc1ccccc1-c1ccc2c(c1)O[C@@H](CN(C)C(=O)Nc1cccc(F)c1)[C@H](C)CN([C@@H](C)CO)S2(=O)=O | 0 | 0 | 0 | - | - | - | - | -
C[C@H]1CN([C@@H](C)CO)C(=O)Cc2cc(NC(=O)C3CCCCC3)ccc2O[C@@H]1CN(C)Cc1ccc2c(c1)OCO2 | 99 | 0 | 0 | 0 | 96 | 0 | 0 | 0
C[C@@H]1CCCCO[C@@H](CN(C)C(=O)Nc2ccc(C(F)(F)F)cc2)[C@@H](C)CN([C@H](C)CO)C(=O)c2cc(NC(=O)Cc3ccccc3)ccc2O1 | ? | 0 | 0 | - | 108 | 0 | 0 | 0
C[C@H]1CCCCO[C@H](CN(C)S(=O)(=O)c2ccc(F)cc2)[C@@H](C)CN([C@@H](C)CO)C(=O)c2cc(NS(=O)(=O)c3ccc(Cl)cc3)ccc2O1 | 99.3 | 0 | 0 | 0 | 98.1 | 0 | 0 | 0
C[C@H](CO)N1C[C@H](C)[C@H](CN(C)C(=O)c2ccc3c(c2)OCO3)Oc2ncc(C#Cc3ccccc3F)cc2C1=O | 0 | 0 | 0 | - | - | - | - | -
COc1ccc(CN(C)C[C@H]2OCCCC[C@H](C)Oc3ccc(NS(C)(=O)=O)cc3C(=O)N([C@@H](C)CO)C[C@@H]2C)cc1 | 0 | - | 0 | 0 | - | - | - | -
O=C(Nc1ccccc1)N[C@H]1CC[C@H](CCn2cc(-c3ccccc3F)nn2)O[C@@H]1CO | - | 0 | 0 | - | - | - | - | -
OC[C@@H]1[C@@H](c2ccc(C#Cc3ccccc3)cc2)[C@@H]2CN(CC3CCOCC3)CCCCN12 | ? | 0 | 0 | - | 105.1 | 0 | 52.0 | 105.3
C[C@@H]1CN([C@H](C)CO)C(=O)c2cc(NS(=O)(=O)c3cn(C)cn3)ccc2O[C@@H](C)CCCCO[C@H]1CN(C)Cc1ccc(C(=O)O)cc1 | 0 | 0 | 0 | - | - | - | - | -
C[C@@H]1CN([C@H](C)CO)S(=O)(=O)c2ccc(-c3ccncc3)cc2O[C@@H]1CN(C)Cc1ccncc1 | 0 | 0 | 0 | - | - | - | - | -
C[C@@H]1CCCCO[C@@H](CN(C)C(=O)Cc2ccccc2)[C@H](C)CN([C@H](C)CO)C(=O)c2cc(NC(=O)NC3CCCCC3)ccc2O1 | 100 | 0 | 0 | 0 | 108 | 0 | 0 | 26
Cc1ccc(S(=O)(=O)N(C)C[C@H]2Oc3c(NC(=O)CCCCCC(=O)Nc4ccccc4N)cccc3C(=O)N([C@H](C)CO)C[C@@H]2C)cc1 | - | 0 | 0 | - | - | - | - | -
C[C@H](CO)N1C[C@H](C)[C@H](CN(C)S(=O)(=O)c2cccc(C#N)c2)OCc2ccccc2-c2c(n(C)c3ccccc23)C1=O | 101 | -83 | 0 | 0 | 105 | 0 | 0 | 0
SMILES | T cruzi growth-1 | Pf Dd2 inh | GASC1 inh | IDH1 R132H inh | T cruzi growth-2 | T cruzi growth-3 | NIH3T3 tox | NIH3T3 tox 2
Cc1noc(C)c1NC(=O)N(C)C[C@@H]1Oc2c(cccc2N(C)C)C(=O)N([C@@H](C)CO)C[C@@H]1C | 0 | 0 | 0 | 0 | - | - | - | -
COc1ccccc1-c1ccc([C@H]2[C@@H](CO)N3CCCCN(C(=O)NC4CCCC4)C[C@@H]23)cc1 | 100 | 0 | 0 | - | 109 | 0 | 0 | 34
COCC#Cc1ccc2c(c1)O[C@@H](CN(C)CC1CCCCC1)[C@@H](C)CN([C@@H](C)CO)S2(=O)=O | 105 | 0 | 0 | 0 | 102 | 0 | 0 | 40
CN1c2ccc(C#Cc3cccnc3)cc2[C@@H]2[C@@H](CCN2C(=O)C2CCCCC2)[C@H]1CO | 119 | 0 | 0 | - | 110 | 0 | 41 | 42
C[C@H](CO)N1C[C@H](C)[C@@H](CN(C)C(=O)Nc2cccc(C(F)(F)F)c2)OCc2ccccc2-c2ccccc2C1=O | 0 | 0 | 0 | 0 | - | - | - | -
CC(C)CC#Cc1ccc2c(c1)O[C@H](CN(C)Cc1ccccn1)[C@@H](C)CN([C@H](C)CO)S2(=O)=O | 124 | 0 | 0 | 0 | 106 | 0 | 0 | 106
C[C@H](CO)N1C[C@H](C)[C@@H](CN(C)S(=O)(=O)c2ccccc2)OCCCC[C@H](C)Oc2ccc(NC(=O)Nc3ccc(F)cc3)cc2C1=O | 109 | 0 | 0 | 0 | 106 | 0 | 0 | 0
C[C@H](CO)N1C[C@H](C)[C@@H](CN(C)Cc2ccc(C(F)(F)F)cc2)Oc2ccc(NC(=O)Cn3cnnn3)cc2C1=O | 0 | 0 | 0 | - | - | - | - | -
N#C[C@@H]1[C@H](c2ccc(C#CC3CCCC3)cc2)[C@@H](CO)N1C(=O)c1cccc(F)c1 | - | 0 | 0 | - | - | - | - | -
O=C(C1CC1)N1CC[C@@H]2[C@H]1c1cc(-c3cccc(F)c3)ccc1N[C@@H]2CO | 115 | 0 | 0 | - | 105 | 103 | 0 | 28
